Results from different studies.
≈ marks a conversion by molar mass, not a printed value.

SMILES | organism | test | system | setting | endpoint | result
O=C1CC(N(OCc2ccccc2)C(=O)c2cc([N+](=O)[O-])cc(C(F)(F)F)c2)N1 (centres unmarked) | Mycolicibacterium vaccae | microbial growth | – | – | MIC | 6.25 µM
Nc1nc(-c2ccccc2)nc2[nH]nc(Nc3ccc(C(F)(F)F)cc3)c12 | Enterovirus | cytopathic effect | HeLa | – | IC50 | 4.59 µM
CC1(C)S[C@@H]2[C@H](NC(=O)[C@H](N)c3ccccc3)C(=O)N2[C@H]1C(=O)O | Limosilactobacillus reuteri | microbial growth, broth dilution | ATCC23272 | – | MIC | 1 mg/L
OC(Cn1cncn1)(Cn1cncn1)c1ccc(F)cc1F | Kluyveromyces marxianus | microbial growth, broth dilution | – | 24 h | MIC90 | 1 mg/L (≈ 3.27 µM)
C=CCON(C(=O)c1cc([N+](=O)[O-])cc(C(F)(F)F)c1)C1CC(=O)N1SC (centres unmarked) | Mycolicibacterium vaccae | microbial growth | – | – | MIC | 6.25 µM
O=C(O)c1cn(C2CC2)c2cc(N3CCNCC3)c(F)cc2c1=O | Mycolicibacterium vaccae | microbial growth | 10670 | 1000 µg/mL | inhibition zone | 21 mm
Cc1cc(CCCOc2c(C)cc(-c3noc(C(F)(F)F)n3)cc2C)on1 | Enterovirus | cytopathic effect, inhibitor | HeLa | – | IC50 | 0.05 µM
O=C(Nc1ccccc1-c1ccc(F)c(F)c1)c1nccnc1C(F)(F)F | Mycosphaerella arachidis | microbial growth | – | – | EC50 | 0.12 mg/L (≈ 0.316 µM)
